# Reference: ChEMBL document CHEMBL5505959, “Identification of 4-amino-2-Pyridones as new potent PCSK9 inhibitors: From phenotypic hit discovery to in vivo tolerability” (Eur J Med Chem, 2024)
# Calls of active or inactive are those of the source. The calls are words filed in the database; no cut-off is given here.
# What was measured:
# [1] = Toxicity in C57BL/6 mouse assessed as effect on plasma total cholesterol level at 40 mg/kg, sc measured after 7 days by biochemical assay; settings: in vivo, 168 h
# [2] = Toxicity in C57BL/6 mouse assessed as effect on liver at 40 mg/kg, sc measured after 7 days by H and E staining based analysis; type: organism-based; settings: in vivo, 168 h, time 7 day
# Method in brief: (§1)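 Male C57BL/6J mice, three months old, 26–30 g (n = 5–6/group), received daily sc injections of 40 mg/kg in Transcutol, 50 µl, for seven days. Controls were vehicle and SBC-115076 4 mg/kg. Readouts were daily body weight, open-field locomotion and modified SHIRPA, and gross organ inspection. Liver H&E cryosections were scored by two operators; plasma cholesterol by colorimetric assay, PCSK9 by ELISA.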
# [3] = Toxicity in C57BL/6 mouse assessed as effect on gut at 40 mg/kg, sc measured after 7 days by macroscopic analysis; settings: in vivo, 168 h
# HepG2 [4] = assay: Cytotoxicity against human HepG2 cells assessed as reduction in cell viability at 5 uM measured after 24 hrs by SRB assay relative to control; type: functional
# Method in brief: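 HepG2 seeded 8000 cells/well in complete MEM; next day medium replaced with 0.4 % FBS medium containing compound or DMSO control. Viability was read by sulforhodamine B assay after 24 h, with absorbance at 570 nm. Dose-response series used 6.25, 12.5, 25, 50 or 100 μM; newer analogues were tested at a fixed 5 μM. Data are mean ± SD of three independent experiments.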
# [5] = Toxicity in C57BL/6 mouse assessed as effect on body weight at 40 mg/kg, sc measured after 7 days; type: organism-based; settings: in vivo, 168 h, time 7 day
# Method in brief: as §1
# [6] = Toxicity in C57BL/6 mouse assessed as changes in fur sheen at 40 mg/kg, sc measured after 7 days; type: organism-based; settings: in vivo, 168 h, time 7 day
# Method in brief: as §1
# [7] = Toxicity in C57BL/6 mouse assessed as abnormal arrangements of hepatocyte at 40 mg/kg, sc measured after 7 days by histopathological analysis; type: organism-based; settings: hepatocytes, 168 h, time 7 day
# Method in brief: as §1
# [8] = Toxicity in C57BL/6 mouse assessed as abnormal secretion at 40 mg/kg, sc measured after 7 days; type: organism-based; settings: in vivo, 168 h, time 7 day
# Method in brief: as §1
# HepG2 [9] = assay: Inhibition of simvastatin induced PCSK9 level in human HepG2 cells at 2.5 to 5 uM by Western blot analysis; type: functional, cell-based; settings: dose 2.5-5 µM
# Method in brief: (§2)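 HepG2 cells were treated overnight or for 24 h, alone or with simvastatin 40 μM. Lysates (1 % NP-40, 150 mM NaCl, 50 mM Tris-HCl pH 7.5) were loaded at 25 µg protein on 4–20 % SDS-PAGE. Blots were probed for proPCSK9, mature PCSK9 and LDLR, and densitometry was normalized to β-actin or GAPDH. Mean ± SD of three independent experiments.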
# HepG2 [10] = assay: Induction of LDLR expression in human HepG2 cells by Western blot analysis; type: functional, cell-based
# Method in brief: as §2
# [11] = Toxicity in C57BL/6 mouse assessed as effect on urination at 40 mg/kg, sc measured after 7 days; type: organism-based; settings: in vivo, 168 h, time 7 day
# Method in brief: as §1
# HepG2 [12] = assay: Upregulation of LDLR/PCSK9 in human HepG2 cells at 2.5 to 5 uM in presence of simvastatin by Western blot analysis; type: functional, cell-based; settings: dose 2.5-5 µM
# Method in brief: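 HepG2 cells grown in MEM with 10 % FBS. Incubated overnight with test compound with or without simvastatin 40 μM (simvastatin dissolved in 0.1 M NaOH, pH 7.4). Lysates in 1 % NP-40 buffer; 25 µg protein run on 4–20 % SDS-PAGE. Immunoblotted for PCSK9 and LDLR, normalized to GAPDH by densitometry. Mean ± SD of three experiments, one-way ANOVA.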
# [13] = Toxicity in C57BL/6 mouse assessed as effect on spleen at 40 mg/kg, sc measured after 7 days by H and E staining based analysis; type: organism-based; settings: in vivo, 168 h, time 7 day
# [14] = Toxicity in C57BL/6 mouse assessed as reduction in ALT plasma level at 40 mg/kg, sc measured after 7 days by ELISA method; type: organism-based; settings: in vivo, 168 h, time 7 day
# Method in brief: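 Male C57BL/6J mice, 3 months old, dosed subcutaneously at 40 mg/kg daily for seven days in Transcutol. Killed under isoflurane 6 h after the final dose. Retro-orbital blood taken into EDTA and spun at 3000 rpm, 4 °C, 10 min. Plasma ALT measured by ELISA kit. Mean ± SEM, n = 5–6 per group.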
# [15] = Toxicity in C57BL/6 mouse assessed as effect on brain at 40 mg/kg, sc measured after 7 days by H and E staining based analysis; type: organism-based; settings: in vivo, 168 h, time 7 day
# [16] = Downregulation of PCSK9 mRNA level in human HepG2 cells at 5 uM by qRT-PCR analysis relative to control; type: functional
# Method in brief: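 Total RNA was taken from treated HepG2 cells for RT-qPCR of PCSK9, FAS and HMG-CoA reductase. Cycling was 50 °C 10 min, 95 °C 2 min, then 40 cycles of 95 °C 5 s and 60 °C 10 s. Relative quantification used ΔΔCt against 18S, corrected for primer efficiency. Mean ± SD of three independent experiments.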
# HepG2 [17] = assay: Downregulation of proPCSK9 level in human HepG2 cells by Western blot analysis; type: functional, cell-based
# Method in brief: as §2
# [18] = Inhibition of PCSK9 expression in human HepG2 cells at 5 to 10 uM by ELISA method relative to control; type: functional; settings: dose 5-10 µM
# Method in brief: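 Secreted PCSK9 was measured in HepG2 conditioned media with a human PCSK9 DuoSet sandwich ELISA. Media were centrifuged at 15000 rpm for 10 min and diluted before reading absorbance at 450 nm. Values were normalized to HepG2 total protein content. Mean ± SD of three independent experiments.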
# [19] = Toxicity in C57BL/6 mouse assessed as spontaneous locomotor activity at 40 mg/kg, sc measured after 7 days; type: organism-based; settings: in vivo, 168 h, time 7 day
# Method in brief: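 Open-field test in male C57BL/6J mice: 10 min free exploration of a 50 × 50 × 40 cm wooden chamber, with distance and speed tracked automatically. Basal sessions were run before dosing, then testing continued across daily 50 µl subcutaneous injections (40 mg/kg, Transcutol vehicle). Distance, mean speed and % time in corners and arena were recorded as part of a modified SHIRPA screen.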
# [20] = Toxicity in C57BL/6 mouse assessed as effect on kidney at 40 mg/kg, sc measured after 7 days by H and E staining based analysis; type: organism-based; settings: in vivo, 168 h, time 7 day
# HepG2 [21] = assay: Downregulation of PCSK9 protein level in human HepG2 cells at 2.5 uM by Western blot analysis; type: functional, cell-based
# Method in brief: as §2
# [22] = Toxicity in C57BL/6 mouse assessed as inflammatory cells infiltration at 40 mg/kg, sc measured after 7 days by histopathological analysis; type: organism-based; settings: in vivo, 168 h, time 7 day
# Method in brief: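 Male C57BL/6J mice, 3 months old, 26–30 g, given 40 mg/kg subcutaneously in 100 % Transcutol (vehicle group) for seven days. Killed 6 h after the last injection. Liver fixed in 4 % PFA, cryoprotected in 20 % sucrose and cut into 7 µm cryosections. Sections stained with hematoxylin/eosin and scored by two operators for hepatocyte arrangement, inflammatory infiltration and necrosis.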
# [23] = Toxicity in C57BL/6 mouse assessed as tremor at 40 mg/kg, sc measured after 7 days; type: organism-based; settings: in vivo, 168 h, time 7 day
# Method in brief: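 General health of subcutaneously dosed C57BL/6J mice (40 mg/kg daily, Transcutol, seven days) was tracked with a modified SHIRPA screen covering phenotype, sensory and neuropsychiatric functions. Body weight was recorded daily as % change from the day −3 to −1 baseline.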
# [24] = Toxicity in C57BL/6 mouse assessed as cellular necrosis at 40 mg/kg, sc measured after 7 days by histopathological analysis; type: organism-based; settings: in vivo, 168 h, time 7 day
# Method in brief: as §1
# HepG2 [25] = assay: Downregulation of mature PCSK9 level in human HepG2 cells by Western blot analysis; type: functional, cell-based
# Method in brief: as §2
# [26] = Toxicity in C57BL/6 mouse assessed as drug tolerance at 40 mg/kg, sc measured after 7 days; type: organism-based; settings: in vivo, 168 h, time 7 day
# Method in brief: as §1
# [27] = Toxicity in C57BL/6 mouse assessed as defecations at 40 mg/kg, sc measured after 7 days; type: organism-based; settings: in vivo, 168 h, time 7 day
# Method in brief: as §1
structure (smiles),measurement,setting,value
Cc1cc(NCc2ccc(C(F)(F)F)cc2)cc(=O)n1Cc1ccc(C(F)(F)F)cc1,Activity,[1],Non-Toxic
same,Activity,[2],Non-Toxic
same,Activity,[3],Non-Toxic
same,Activity,HepG2 [4],>95%
same,Activity,[5],Non-Toxic
same,Activity,[6],Non-Toxic
same,Activity,[7],Non-Toxic
same,Activity,[8],Non-Toxic
same,inhibition,HepG2 [9],Active
same,Activity,HepG2 [10],Active
same,Activity,[11],Non-Toxic
same,Activity,HepG2 [12],Active
same,Activity,[13],Non-Toxic
same,Activity,[14],Non-Toxic
same,Activity,[15],Non-Toxic
same,Activity,[16],100%
same,Activity,HepG2 [17],Active
same,inhibition (INH),[18],100%
same,Activity,[19],Non-Toxic
same,Activity,[20],Non-Toxic
same,Activity,HepG2 [21],Active
same,Activity,[22],Non-Toxic
same,Activity,[23],Non-Toxic
same,Activity,[24],Non-Toxic
same,Activity,HepG2 [25],Active
same,Activity,[26],Non-Toxic
same,Activity,[27],Non-Toxic
